Assay results from different studies.
Compare with care: the assays were run in different laboratories.
Target: Ephrin type-B receptor 3 (EPHB3, Homo sapiens, UniProt P54753)
Residues used in one study (P54753 34-998): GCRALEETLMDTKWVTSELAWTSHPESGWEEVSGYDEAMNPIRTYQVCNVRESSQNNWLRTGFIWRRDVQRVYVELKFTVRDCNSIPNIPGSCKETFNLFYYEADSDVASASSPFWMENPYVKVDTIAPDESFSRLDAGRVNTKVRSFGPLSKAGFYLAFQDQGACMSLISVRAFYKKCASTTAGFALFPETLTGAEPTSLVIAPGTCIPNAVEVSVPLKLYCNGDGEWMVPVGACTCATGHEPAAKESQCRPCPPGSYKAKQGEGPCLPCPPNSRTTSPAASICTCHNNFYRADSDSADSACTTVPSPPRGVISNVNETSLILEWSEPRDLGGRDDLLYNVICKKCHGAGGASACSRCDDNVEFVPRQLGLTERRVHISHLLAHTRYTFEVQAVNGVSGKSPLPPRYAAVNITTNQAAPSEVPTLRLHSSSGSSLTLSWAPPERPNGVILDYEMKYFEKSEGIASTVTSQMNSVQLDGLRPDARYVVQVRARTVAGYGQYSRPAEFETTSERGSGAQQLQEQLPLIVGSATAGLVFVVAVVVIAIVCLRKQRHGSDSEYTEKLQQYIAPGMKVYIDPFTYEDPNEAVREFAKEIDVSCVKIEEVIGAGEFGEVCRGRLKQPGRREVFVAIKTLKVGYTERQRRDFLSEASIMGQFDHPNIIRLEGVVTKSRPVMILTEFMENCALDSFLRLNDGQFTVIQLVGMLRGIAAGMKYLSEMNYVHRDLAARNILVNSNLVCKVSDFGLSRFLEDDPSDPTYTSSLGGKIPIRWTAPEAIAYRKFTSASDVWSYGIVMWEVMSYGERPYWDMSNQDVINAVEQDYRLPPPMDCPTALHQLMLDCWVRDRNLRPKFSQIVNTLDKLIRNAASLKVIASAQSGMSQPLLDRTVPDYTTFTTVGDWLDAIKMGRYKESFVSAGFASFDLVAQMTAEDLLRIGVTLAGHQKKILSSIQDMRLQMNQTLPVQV

Structure (SMILES) | test | setting | remaining binding
COc1ccc2c(c1)O[C@H](c1ccc(OC)c(OC)c1)C[C@@H]2NC(=O)C1(c2ccc3c(c2)OC(F)(F)O3)CC1 | cell-free assay, competition with immobilised ligand | 1 µM | 91%
C[C@@H]1CCN(c2nccc(-c3cnn4ncccc34)n2)C1 | binding | 1 µM | 100%
O=C(Nc1c[nH]nc1C(=O)NC1CCNCC1)c1cc(F)cc(F)c1 | binding, competition with immobilised ligand | 1 µM | 100%
O=C(O)c1cc(-c2ccc(C3CCNCC3)cc2)c2ccc(-c3ccc(C(F)(F)F)cc3)cc2c1 | cell-free assay, competition with immobilised ligand | 1 µM | 100%
CN(C)c1ncc(F)c(-c2cnn3ncccc23)n1 | binding | 1 µM | 76%
CCN1CCN(Cc2ccc(C(=O)Nc3ccc(C)c(Oc4ccc5c(c4)CC(=O)N5)c3)cc2C(F)(F)F)CC1 | binding, competition with immobilised ligand | 1 µM | 100%
Nc1ncc2c(n1)-c1c([nH]c3ccc(C#CC4CC4)cc13)CCCC2 | binding, competition with immobilised ligand | 1 µM | 100%
O=C(c1ccc(Nc2nccc(-c3cc4ccccc4s3)n2)cc1)N1CCC(N2CCCC2)CC1 | binding, competition with immobilised ligand | 1 µM | 100%
Cc1cc(-n2nc(Cc3cc(F)cc(C(F)(F)F)c3)nc2C)ccc1C(N)=O | cell-free assay, competition with immobilised ligand | 1 µM | 100%
O=C(NCCCN1CCOCC1)c1ccc(Nc2nccc(-c3cc4ccccc4s3)n2)cc1 | binding, competition with immobilised ligand | 1 µM | 93%
C[C@@H](c1ccc(-n2cnc3c(N)ncnc32)cc1)N1CCc2nn(C)c(Cc3ccccc3)c2C1=O | binding, competition with immobilised ligand | 0.1 µM | 90%
COc1cnc(Nc2cccc(S(N)(=O)=O)c2)nc1N1CCN(c2ccccc2)CC1 | binding, competition with immobilised ligand | 1 µM | 100%
Cc1cnn2ncc(-c3ccnc(N(C)C)n3)c2c1 | binding | 1 µM | 100%
O=S(=O)(NC1CCC(c2cc(F)ccc2F)(S(=O)(=O)c2ccc(Cl)cc2)CC1)C(F)(F)F (centres unmarked) | cell-free assay, competition with immobilised ligand | 1 µM | 100%
CC1CCCN1c1nccc(-c2cnn3ncccc23)n1 (centres unmarked) | binding | 1 µM | 89%
CCS(=O)(=O)c1cc2cc(C[C@@](O)(CC(C)(C)c3ccc(F)cc3C(N)=O)C(F)(F)F)[nH]c2cn1 | cell-free assay, competition with immobilised ligand | 1 µM | 92%
CN(C)c1nccc(-c2cnc3ncccn23)n1 | binding | 1 µM | 91%
COCCOc1nc(-c2ccc(Cl)nc2)nc2c1CN(C(=O)c1ncn3ccccc13)CC2 | cell-free assay, competition with immobilised ligand | 0.1 µM | 100%
N[C@H]1CCN(c2nccc(-c3cnn4ncccc34)n2)C1 | binding | 1 µM | 97%
COc1cnc(Nc2cccc(S(N)(=O)=O)c2)nc1N1CCN(c2ccccc2)C(=O)C1 | binding, competition with immobilised ligand | 1 µM | 100%
